# Results from different studies.
# Each line is one published result; the experiments were not run side by side.
# Target: Tyrosine-protein kinase HCK (HCK, Homo sapiens, UniProt P08631)
Compound,assay,setting,endpoint,result
COc1ncccc1-c1cnn2ccc(N3CCN(C(=O)OC(C)C)CC3)nc12,"binding, competition with immobilised ligand",1 µM,remaining binding,60%
Nc1ncc(-c2nc(N3CCOCC3)nc(N3CCOCC3)n2)c(C(F)F)n1,"binding, competition with immobilised ligand",10 µM,remaining binding,77%
O=c1[nH]c2ccccc2n1C1CCN(Cc2ccc(-c3[nH]c4cc5ncnc5cc4nc3-c3ccccc3)cc2)CC1,cell-free assay,0.5 µM,remaining signal,99.6%
Cc1nn(C)cc1-c1nc2c(N3CCN(Cc4ccc(Cl)cc4)CC3)c(Cl)cnc2[nH]1,"binding, competition with immobilised ligand",1 µM,remaining binding,100%
N#CC1(c2ccccn2)CCN(Cc2cc(C(=O)O)c(=O)n3ccccc23)CC1,"cell-free assay, competition with immobilised ligand",1 µM,remaining binding,100%
Cn1cc(-c2cccc(N3CCc4c(sc5c4CC(C)(C)C5)C3=O)c2CO)cc(Nc2ccncn2)c1=O,"enzyme activity, inhibitor",1 µM,inhibition,6%
COc1cc(Nc2ncc(F)c(Nc3ccc4c(n3)NC(=O)C(C)(C)O4)n2)cc(OC)c1OC,"binding, competition with immobilised ligand",10 µM,inhibition,98%
Cn1cncc1[C@@](O)(COc1ccc(C#N)cc1-c1ccc(OC(F)(F)F)cc1)c1ccc(C#N)cc1,"cell-free assay, competition with immobilised ligand",1 µM,remaining binding,100%
CC(C)(C)c1cc(C=C(C#N)C#N)cc(Br)c1O,"enzyme activity, inhibitor",0.5 µM,remaining activity,66.1%
Cn1cc(-c2cc(F)cc(N3CCn4c(cc5c4CCCC5)C3=O)c2CO)cc(Nc2ccc(N3CCN(C4COC4)CC3)cn2)c1=O,"enzyme activity, inhibitor",0.1 µM,inhibition,9%
